Results from PMC8802302 (Journal of Medicinal Chemistry, 2021).

Experiments:
ULK2 = molecular target: T1, ULK2 (Homo sapiens, UniProt Q8IYT8); test: Eurofins kinase enzymatic radiometric assay; format: biochemical
T1 sequence (Q8IYT8 1-1036): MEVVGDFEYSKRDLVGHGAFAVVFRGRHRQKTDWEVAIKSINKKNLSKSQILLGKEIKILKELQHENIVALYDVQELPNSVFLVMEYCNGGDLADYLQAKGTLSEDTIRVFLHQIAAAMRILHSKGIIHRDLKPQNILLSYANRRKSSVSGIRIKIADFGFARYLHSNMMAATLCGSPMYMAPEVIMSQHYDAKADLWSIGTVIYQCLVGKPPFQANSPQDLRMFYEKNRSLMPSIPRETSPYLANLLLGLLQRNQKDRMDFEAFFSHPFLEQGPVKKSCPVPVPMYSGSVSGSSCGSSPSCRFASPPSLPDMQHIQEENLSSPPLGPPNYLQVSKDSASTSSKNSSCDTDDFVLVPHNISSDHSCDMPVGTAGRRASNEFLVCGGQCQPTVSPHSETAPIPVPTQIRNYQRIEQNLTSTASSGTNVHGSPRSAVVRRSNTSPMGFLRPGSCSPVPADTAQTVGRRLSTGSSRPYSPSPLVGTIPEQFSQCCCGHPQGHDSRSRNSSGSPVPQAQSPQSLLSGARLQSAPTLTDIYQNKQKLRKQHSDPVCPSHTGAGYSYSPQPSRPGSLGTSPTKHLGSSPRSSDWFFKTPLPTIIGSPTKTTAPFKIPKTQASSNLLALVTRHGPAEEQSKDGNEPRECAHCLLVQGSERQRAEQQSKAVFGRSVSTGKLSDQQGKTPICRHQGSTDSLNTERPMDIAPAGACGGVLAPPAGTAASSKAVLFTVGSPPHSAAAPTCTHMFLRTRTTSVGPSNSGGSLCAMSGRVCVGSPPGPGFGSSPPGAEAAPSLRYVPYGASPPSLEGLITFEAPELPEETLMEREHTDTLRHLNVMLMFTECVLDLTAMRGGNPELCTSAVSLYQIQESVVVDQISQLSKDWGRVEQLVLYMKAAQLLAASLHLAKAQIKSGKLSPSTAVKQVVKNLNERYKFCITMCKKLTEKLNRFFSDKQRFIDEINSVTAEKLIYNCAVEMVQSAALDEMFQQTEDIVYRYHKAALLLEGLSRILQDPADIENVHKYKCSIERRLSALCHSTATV
In short: (§1)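 Radiometric kinase activity assay with ATP at the Km for each kinase. Test compounds were run as 9-point dose–response curves in duplicate to give IC50.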

DRAK2 = molecular target: T2, DRAK2 (Homo sapiens, UniProt O94768); test: Eurofins kinase enzymatic radiometric assay; format: biochemical
T2 sequence (O94768 1-372): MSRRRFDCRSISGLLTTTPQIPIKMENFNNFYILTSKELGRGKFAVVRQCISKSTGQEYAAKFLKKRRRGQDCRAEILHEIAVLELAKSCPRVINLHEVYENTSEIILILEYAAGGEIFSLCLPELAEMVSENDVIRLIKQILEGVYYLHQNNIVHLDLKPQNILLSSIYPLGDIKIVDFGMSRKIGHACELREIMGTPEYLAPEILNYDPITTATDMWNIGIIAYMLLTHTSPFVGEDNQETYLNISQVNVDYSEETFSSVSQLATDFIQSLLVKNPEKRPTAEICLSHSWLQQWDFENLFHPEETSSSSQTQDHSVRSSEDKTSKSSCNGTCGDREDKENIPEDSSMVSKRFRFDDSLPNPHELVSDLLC
In short: as §1

DRAK1 (DRAK1-NLuc) = molecular target: T3, DRAK1 (DRAK1-NLuc) (Homo sapiens, UniProt Q9UEE5); test: NanoBRET cellular target engagement assay; format: cell-based
T3 sequence (Q9UEE5 1-414): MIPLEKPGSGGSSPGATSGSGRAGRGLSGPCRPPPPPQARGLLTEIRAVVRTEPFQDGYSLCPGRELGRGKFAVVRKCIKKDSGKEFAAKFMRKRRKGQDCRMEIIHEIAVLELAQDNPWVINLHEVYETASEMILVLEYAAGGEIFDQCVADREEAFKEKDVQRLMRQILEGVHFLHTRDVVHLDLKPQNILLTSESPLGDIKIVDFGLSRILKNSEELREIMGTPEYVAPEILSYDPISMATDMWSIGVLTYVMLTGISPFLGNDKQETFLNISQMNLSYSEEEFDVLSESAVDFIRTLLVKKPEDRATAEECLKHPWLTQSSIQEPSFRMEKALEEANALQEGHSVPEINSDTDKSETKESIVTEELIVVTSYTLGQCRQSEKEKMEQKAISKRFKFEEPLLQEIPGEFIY

[1] = test system: 403 wild-type (WT) human kinases; test: DiscoverX scanMAX kinome-wide selectivity screen; format: binding; settings: 403 WT human kinases; for no. kinases with PoC < 10: DiscoverX scanMAX, 1 μM; for S10 (1 μM): Percentage of screened kinases with PoC values < 10 at 1 μM
16-member kinase panel = test: Eurofins custom enzymatic kinase panel, count of kinases inhibited; format: biochemical; settings: 16-member Eurofins panel, 1 μM
In short: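 Radiometric kinase assays were run with ATP at Km. Each test compound was tested at a single concentration of 1 μM, in duplicate, against each panel kinase, with results as percent of control. The count is the number of kinases at ≤ 10 PoC, i.e. inhibited ≥ 90%.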

JAK2 = JAK2 (Homo sapiens, UniProt O60674); test: Eurofins kinase enzymatic radiometric assay; format: biochemical
JAK2, sequence (O60674 whole entry): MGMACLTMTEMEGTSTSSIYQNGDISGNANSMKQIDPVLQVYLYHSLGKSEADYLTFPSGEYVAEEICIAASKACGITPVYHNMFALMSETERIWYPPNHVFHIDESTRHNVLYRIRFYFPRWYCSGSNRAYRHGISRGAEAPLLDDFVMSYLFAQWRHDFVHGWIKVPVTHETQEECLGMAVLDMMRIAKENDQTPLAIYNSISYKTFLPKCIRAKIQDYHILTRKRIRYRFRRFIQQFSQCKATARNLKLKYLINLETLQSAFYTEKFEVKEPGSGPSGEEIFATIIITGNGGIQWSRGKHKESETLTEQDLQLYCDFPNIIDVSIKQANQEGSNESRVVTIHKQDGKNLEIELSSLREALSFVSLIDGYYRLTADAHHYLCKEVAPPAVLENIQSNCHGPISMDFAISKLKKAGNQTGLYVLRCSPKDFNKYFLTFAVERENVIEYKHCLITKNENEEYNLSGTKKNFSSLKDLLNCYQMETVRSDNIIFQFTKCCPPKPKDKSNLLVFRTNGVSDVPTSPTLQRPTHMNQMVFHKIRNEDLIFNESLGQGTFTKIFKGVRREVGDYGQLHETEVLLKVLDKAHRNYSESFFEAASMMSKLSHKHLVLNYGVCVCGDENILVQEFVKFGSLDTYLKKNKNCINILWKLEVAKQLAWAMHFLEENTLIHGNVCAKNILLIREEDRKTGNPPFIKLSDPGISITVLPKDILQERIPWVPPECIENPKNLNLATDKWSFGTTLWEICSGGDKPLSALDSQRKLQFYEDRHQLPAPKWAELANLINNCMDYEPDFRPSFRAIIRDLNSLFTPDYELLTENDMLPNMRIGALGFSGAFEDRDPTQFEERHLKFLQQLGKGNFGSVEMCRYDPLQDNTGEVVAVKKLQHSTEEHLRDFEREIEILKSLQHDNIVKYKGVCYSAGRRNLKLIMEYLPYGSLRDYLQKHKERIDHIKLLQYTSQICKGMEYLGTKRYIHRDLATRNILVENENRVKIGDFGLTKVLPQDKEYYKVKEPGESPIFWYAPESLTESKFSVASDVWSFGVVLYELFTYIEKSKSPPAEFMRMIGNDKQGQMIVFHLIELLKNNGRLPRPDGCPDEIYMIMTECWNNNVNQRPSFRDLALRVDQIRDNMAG
In short: as §1

Row | IC50 (ULK2) [µM] | IC50 (DRAK2) [µM] | fold loss in potency, enzymatic versus NanoBRET, DRAK1 (DRAK1 (DRAK1-NLuc)) [fold] | DRAK1 NanoBRET IC50 (DRAK1 (DRAK1-NLuc); HEK293, 0.5 μM tracer K-9, n = 1 where no error, SEM n = 3) | no. kinases ≤ 10 PoC in enzyme panel (16-member kinase panel) | IC50 (JAK2) [µM] | SMILES | no. kinases with PoC < 10 [1] | S10 (1 μM) [1]
1 | 1.74 | 0.062 | < 10 | submicromolar | 1 | – | Cc1nn(CC(F)(F)F)cc1Nc1ncc(C2CC2)c(NCCCNC(=O)C2CCC2)n1 [Compound 4, N-(3-((5-Cyclopropyl-2-((3-methyl-1-(2,2,2-trifluoroethyl)-1H-pyrazol-4-yl)amino)pyrimidin-4-yl)amino)propyl)cyclobutanecarboxamide] | 11 | 0.027
2 | – | – | < 10 | – | 0 | > 10 | O=C(NCCCNc1ccnc(Nc2cccc(NC(=O)N3CCCC3)c2)n1)C1CCC1 [Compound 17, N-(3-((4-((3-(Cyclobutanecarboxamido)propyl)amino)pyrimidin-2-yl)amino)phenyl)pyrrolidine-1-carboxamide] | 3 | 0.007
